{
  "source": "paper PMC9126795",
  "about": "(eBioMedicine, 2022)",
  "type_in_all_cases": "in vivo, human",
  "key": {"[1]": {"test_system": "patients with HCV and HBV liver cirrhosis", "test": "FIB-4 index, post-hoc analysis", "details": "before and after administration", "summary_of_the_method": "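This post-hoc analysis covered HCV/HBV cirrhosis patients given 280 mg/m² of the test compound by 4 h IV infusion twice weekly for 12 weeks. FIB-4 index was calculated before and after administration.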"}, "[2]": {"test_system": "patients with HCV and HBV liver cirrhosis", "test": "Serum ALB, PT and TBIL", "details": "14 patients"}, "[3]": {"test_system": "patients with HCV and HBV liver cirrhosis", "test": "Ishak", "summary_of_the_method": "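Liver biopsies were taken at screening (baseline) and within 2 weeks of the final dose of 280 mg/m²/4 h IV twice weekly for 12 weeks. Three independent pathologists scored slides blinded, using Knodell scoring and Ishak-modified HAI for necroinflammation and fibrosis stage. Thirteen of 15 patients were evaluable; one was excluded for poor sample quality and one discontinued.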"}, "[4]": {"details": "280mg/m^2/4 h, 12 weeks, 13 patients"}},
  "data": [
    {"substance": "PRI-724", "values": [
      {"measurement": "FIB-4 index", "setting": "[1]", "value": "statistically significant decrease"},
      {"measurement": "Serum ALB level", "setting": "[2]", "value": "improved from baseline at some time after PRI-724 administration"},
      {"measurement": "Serum TBIL level", "setting": "[2]", "value": "improved from baseline at some time after PRI-724 administration"},
      {"measurement": "Patients with change in Fibrosis score from baseline of 0", "setting": "[3]; [4]", "value": 6},
      {"measurement": "Patients with change in Fibrosis score from baseline of 1", "setting": "[3]; [4]", "value": 3},
      {"measurement": "Patients with change in Fibrosis score from baseline of 2", "setting": "[3]; [4]", "value": 1},
      {"measurement": "Patients with change in Fibrosis score from baseline of -1", "setting": "[3]; [4]", "value": 1},
      {"measurement": "Patients with change in Fibrosis score from baseline of -2", "setting": "[3]; [4]", "value": 2},
      {"measurement": "Patients with change in Necroinflammatory score from baseline of 0", "setting": "[3]; [4]", "value": 5},
      {"measurement": "Patients with change in Necroinflammatory score from baseline of 1", "setting": "[3]; [4]", "value": 2},
      {"measurement": "Patients with change in Necroinflammatory score from baseline of 2", "setting": "[3]; [4]", "value": 2},
      {"measurement": "Patients with change in Necroinflammatory score from baseline of -1", "setting": "[3]; [4]", "value": 2},
      {"measurement": "Patients with change in Necroinflammatory score from baseline of -2", "setting": "[3]; [4]", "value": 2},
      {"measurement": "Mean activity score", "setting": "[3]; after 12-week PRI-724 administration", "value": "No change was observed"}
    ]}
  ]
}
